Test results as given in ChEMBL document CHEMBL2417499, “Structure-activity relationship studies of Niemann-Pick type C1-like 1 (NPC1L1) ligands identified by screening assay monitoring pharmacological chaperone effect” (Bioorg Med Chem, 2013).
pEC50: −log10 of the molar value. The source made the active and inactive calls. The rule behind the calls is not given here.

Tests used:
[1] = Binding affinity to human GFP-tagged NPC1L1 L1072T/L1168I mutant expressed in HEK293 cells assessed as localization to endoplasmic reticulum and plasma membrane after 24 hrs by fluorescence microscopic analysis; type: cell-based; conditions: for pEC50: read-out: EC50
How it was run: (§1)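 HEK293 cells stably expressing the GFP-tagged construct (G418 0.4 mg/mL) were seeded at 6,000 cells/well in DMEM with 1% FBS on poly-lysine-coated glass. On day 2 they were treated for 24 h, final DMSO 0.1%. Cells were fixed in 3.7% formaldehyde and imaged at ×100. Across 25 images, cells were scored ER 0 to PM 1 and averaged as % plasma membrane localization. EC50 was taken from this score.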

[2] = Binding affinity to human GFP-tagged NTD-deleted NPC1L1 L1072T/L1168I mutant expressed in HEK293 cells assessed as localization to plasma membrane after 24 hrs by fluorescence microscopic analysis; type: cell-based; how it was run: as §1
HEK293 [3] = test: Binding affinity to human GFP-tagged NPC1L1 L1072T/L1168I mutant expressed in HEK293 cells assessed as localization to endoplasmic reticulum and plasma membrane at 10 uM after 24 hrs by fluorescence microscopic analysis; type: cell-based
How it was run: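 HEK293 cells stably expressing NPC1L1-GFP mutant from a CMV promoter, kept under G418 (0.4 mg/mL). Seeded at 6,000 cells/well on poly-lysine-coated glass in DMEM with 1% FBS. Dosed next day in 0.1% DMSO final for 24 h, then fixed in 3.7% formaldehyde and imaged at ×100. Each cell in 25 images scored ER 0 to PM 1; mean reported as % plasma membrane localization.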

[4] = molecular target: T1, NPC intracellular cholesterol transporter 1 (Homo sapiens) (UniProt O15118); test: Binding affinity to NPC1 (unknown origin)
T1 sequence (whole entry): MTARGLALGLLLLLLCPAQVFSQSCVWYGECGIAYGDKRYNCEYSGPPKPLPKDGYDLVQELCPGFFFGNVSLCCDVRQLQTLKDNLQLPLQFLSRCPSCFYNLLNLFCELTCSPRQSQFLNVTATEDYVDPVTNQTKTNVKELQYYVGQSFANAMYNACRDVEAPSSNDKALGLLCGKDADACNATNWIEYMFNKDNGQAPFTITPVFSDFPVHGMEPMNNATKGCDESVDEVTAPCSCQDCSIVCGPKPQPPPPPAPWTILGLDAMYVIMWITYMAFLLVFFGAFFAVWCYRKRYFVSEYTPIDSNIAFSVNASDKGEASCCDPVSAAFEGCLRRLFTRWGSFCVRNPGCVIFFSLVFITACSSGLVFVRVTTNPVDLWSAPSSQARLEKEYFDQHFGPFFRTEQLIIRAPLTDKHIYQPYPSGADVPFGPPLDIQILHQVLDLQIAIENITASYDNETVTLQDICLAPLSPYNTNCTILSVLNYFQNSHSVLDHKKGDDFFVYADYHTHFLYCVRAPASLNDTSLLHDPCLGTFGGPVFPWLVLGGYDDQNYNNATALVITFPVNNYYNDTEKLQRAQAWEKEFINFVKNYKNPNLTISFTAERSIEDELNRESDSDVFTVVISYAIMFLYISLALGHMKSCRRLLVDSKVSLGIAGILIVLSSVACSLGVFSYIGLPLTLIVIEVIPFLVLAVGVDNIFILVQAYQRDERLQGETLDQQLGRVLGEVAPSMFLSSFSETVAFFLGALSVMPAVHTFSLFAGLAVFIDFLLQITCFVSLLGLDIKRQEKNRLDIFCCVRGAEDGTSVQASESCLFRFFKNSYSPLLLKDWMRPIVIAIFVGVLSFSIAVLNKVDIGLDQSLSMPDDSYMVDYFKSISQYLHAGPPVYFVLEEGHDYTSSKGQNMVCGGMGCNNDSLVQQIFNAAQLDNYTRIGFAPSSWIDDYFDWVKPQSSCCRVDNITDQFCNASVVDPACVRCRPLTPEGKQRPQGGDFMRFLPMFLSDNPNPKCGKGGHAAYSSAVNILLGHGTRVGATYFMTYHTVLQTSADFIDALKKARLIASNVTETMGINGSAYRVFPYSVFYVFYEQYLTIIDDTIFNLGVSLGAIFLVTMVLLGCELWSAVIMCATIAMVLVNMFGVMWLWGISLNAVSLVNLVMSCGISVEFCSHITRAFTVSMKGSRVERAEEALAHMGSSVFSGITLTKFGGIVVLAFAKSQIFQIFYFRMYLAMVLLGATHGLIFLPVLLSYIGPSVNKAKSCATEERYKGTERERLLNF

HEK293 [5] = test: Cytotoxicity against HEK293 cells transfected with human GFP-tagged NPC1L1 L1072T/L1168I mutant; type: cell-based
HEK293 [6] = test: Binding affinity to human GFP-tagged NPC1L1 L1072T/L1168I mutant expressed in HEK293 cells assessed as protein stabilization after 24 hrs by fluorescence assay; type: cell-based
How it was run: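 Stable HEK293 lines were grown to 70% confluency in phenol red-free medium in 12-well plates and exposed to vehicle or compound for 24 h. Supernatant GFP fluorescence was read and normalized to BCA total protein, n = 3.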

SMILES | pEC50 [1] | further results
CC(C)CCC[C@@H](C)[C@H]1CC[C@H]2[C@@H]3C(=O)C=C4C[C@@H](O)CC[C@]4(C)[C@H]3CC[C@]12C [7-OXOCHOLESTEROL] | 5.01 | 
CCCN(CCC)C(=O)O[C@H]1CC[C@@]2(C)C(=CC[C@H]3[C@@H]4CC[C@H]([C@H](C)CCC(=O)N(C)C)[C@@]4(C)CC[C@@H]32)C1 | 5.52 | pEC50 [2]: 5.10
CC(C)CCC[C@@H](C)[C@H]1CC[C@H]2[C@@H]3C[C@@H](O)[C@H]4C[C@@H](O)CC[C@]4(C)[C@H]3CC[C@]12C | 5.01 | 
CC(C)CCC[C@@H](C)[C@H]1CC[C@H]2[C@@H]3C(=O)C=C4C[C@@H](OC(=O)N(CCO)CCO)CC[C@]4(C)[C@H]3CC[C@]12C | 5.42 | 
CNC(=O)CC[C@@H](C)[C@H]1CC[C@H]2[C@@H]3CC=C4C[C@@H](O)CC[C@]4(C)[C@H]3CC[C@]12C | < 5.00 | 
CC(C)CCC[C@@H](C)[C@H]1CC[C@H]2[C@@H]3[C@@H](O)C=C4C[C@@H](O)CC[C@]4(C)[C@H]3CC[C@]12C | 5.00 | 
CC(C)CC[C@@H](O)[C@@H](C)[C@H]1CC[C@H]2[C@@H]3CC=C4C[C@@H](O)CC[C@]4(C)[C@H]3CC[C@]12C |  | Activity (HEK293 [3]): inactive
CC(C)CCC[C@@H](C)[C@H]1CC[C@H]2[C@@H]3C[C@H](O)[C@H]4C[C@@H](OC(=O)N(CCO)CCO)CC[C@]4(C)[C@H]3CC[C@]12C | 5.96 | 
C[C@H](CCCC(C)(C)O)[C@H]1CC[C@H]2[C@@H]3CC=C4C[C@@H](O)CC[C@]4(C)[C@H]3CC[C@]12C | 5.64 | Activity [4]: Active
C[C@H](CCC(=O)N(C)C)[C@H]1CC[C@H]2[C@@H]3CC=C4C[C@@H](OC(=O)N(C)C)CC[C@]4(C)[C@H]3CC[C@]12C | 5.96 | pEC50 [2]: 5.33
CC(C)CCC[C@@H](C)[C@H]1CC[C@H]2[C@@H]3CC(=O)[C@H]4C[C@@H](OC(=O)N(CCO)CCO)CC[C@]4(C)[C@H]3CC[C@]12C | 5.42 | 
CCCCN(CCCC)C(=O)CC[C@@H](C)[C@H]1CC[C@H]2[C@@H]3CC=C4C[C@@H](O)CC[C@]4(C)[C@H]3CC[C@]12C | < 5.52 | 
CCN(CC)C(=O)CC[C@@H](C)[C@H]1CC[C@H]2[C@@H]3CC=C4C[C@@H](O)CC[C@]4(C)[C@H]3CC[C@]12C |  | Activity (HEK293 [5]): Toxic
C[C@H](CCC(=O)O)[C@H]1CC[C@H]2[C@@H]3CC=C4C[C@@H](O)CC[C@]4(C)[C@H]3CC[C@]12C | < 5.00 | 
CCCN(CCC)C(=O)CC[C@@H](C)[C@H]1CC[C@H]2[C@@H]3CC=C4C[C@@H](O)CC[C@]4(C)[C@H]3CC[C@]12C |  | Activity (HEK293 [5]): Toxic
CC(C)CCC[C@@H](C)[C@H]1CC[C@H]2[C@@H]3C[C@H](O)[C@H]4C[C@@H](O)CC[C@]4(C)[C@H]3CC[C@]12C | 5.07 | 
CC(C)CCC[C@@H](C)[C@H]1CC[C@H]2[C@@H]3C[C@@H](O)[C@@]4(O)C[C@@H](OC(=O)N(CCO)CCO)CC[C@]4(C)[C@H]3CC[C@]12C | 5.09 | 

SMILES | pEC50 [1] | further results
CC(C)CCC[C@@H](C)[C@H]1CC[C@H]2[C@@H]3CC=C4C[C@@H](O)CC[C@]4(C)[C@H]3CC[C@]12C |  | Activity (HEK293 [3]): inactive
CC(C)CCC[C@@H](C)[C@H]1CC[C@H]2[C@@H]3C[C@@H](O)[C@H]4C[C@@H](OC(=O)N(CCO)CCO)CC[C@]4(C)[C@H]3CC[C@]12C | 5.70 | 
CC(C)CCC[C@@H](C)[C@H]1CC[C@H]2[C@@H]3CC=C4C[C@@H](O)CC[C@]4(CO)[C@H]3CC[C@]12C |  | Activity (HEK293 [6]): inactive; Activity (HEK293 [3]): inactive
CC(C)CCC[C@](C)(O)[C@H]1CC[C@H]2[C@@H]3CC=C4C[C@@H](O)CC[C@]4(C)[C@H]3CC[C@@]21C |  | Activity (HEK293 [3]): inactive
C[C@H](CCC(=O)N(C)C)[C@H]1CC[C@H]2[C@@H]3CC=C4C[C@@H](OC(N)=O)CC[C@]4(C)[C@H]3CC[C@]12C | 5.07 | pEC50 [2]: < 5.00
C[C@H](CCCO)[C@H]1CC[C@H]2[C@@H]3CC=C4C[C@@H](O)CC[C@]4(C)[C@H]3CC[C@]12C |  | EC50 [1]: Not Active
CC(C)CCC[C@@H](C)[C@H]1CC[C@H]2[C@@H]3CC(=O)[C@H]4C[C@@H](O)CC[C@]4(C)[C@H]3CC[C@]12C [5alpha-CHOLESTAN-3beta-OL-6-ONE] | 5.55 | 
CC(C)CCC[C@@H](C)[C@H]1CC[C@H]2[C@@H]3[C@@H](O)C=C4C[C@@H](OC(=O)N(CCO)CCO)CC[C@]4(C)[C@H]3CC[C@]12C | 5.70 | 
CC(C)CCC[C@@H](C)[C@H]1CC[C@H]2[C@@H]3CC=C4C[C@@H](OC(=O)N(CCO)CCO)CC[C@]4(C)[C@H]3CC[C@]12C |  | EC50 [1]: Not Active
CC(C)CC[C@H](O)[C@@H](C)[C@H]1CC[C@H]2[C@@H]3CC=C4C[C@@H](O)CC[C@]4(C)[C@H]3CC[C@]12C |  | Activity [4]: Active; Activity (HEK293 [3]): inactive
C[C@H](CCC(N)=O)[C@H]1CC[C@H]2[C@@H]3CC=C4C[C@@H](O)CC[C@]4(C)[C@H]3CC[C@]12C | < 5.00 | 
CCN(CC)C(=O)O[C@H]1CC[C@@]2(C)C(=CC[C@H]3[C@@H]4CC[C@H]([C@H](C)CCC(=O)N(C)C)[C@@]4(C)CC[C@@H]32)C1 | 5.74 | pEC50 [2]: 5.38
C[C@H](CCC(=O)N(C)C)[C@H]1CC[C@H]2[C@@H]3CC=C4C[C@@H](OC(=O)N5CCOCC5)CC[C@]4(C)[C@H]3CC[C@]12C | 5.64 | pEC50 [2]: 5.21
C[C@]12CC[C@H](O)CC1=CC[C@@H]1[C@@H]2CC[C@]2(C)C(=O)CC[C@@H]12 |  | Activity (HEK293 [3]): inactive
C[C@H](CCC(=O)N(C)C)[C@H]1CC[C@H]2[C@@H]3CC=C4C[C@@H](OC(=O)N5CCN(C)CC5)CC[C@]4(C)[C@H]3CC[C@]12C | 5.54 | pEC50 [2]: < 5.00
C[C@H](CCC(C)(C)O)[C@H]1CC[C@H]2[C@@H]3CC=C4C[C@@H](O)CC[C@]4(C)[C@H]3CC[C@]12C | < 5.00 | 
C[C@H](CCC(=O)N(C)C)[C@H]1CC[C@H]2[C@@H]3CC=C4C[C@@H](O)CC[C@]4(C)[C@H]3CC[C@]12C | 6.10 | 
